From publication PMC8753982 (ACS chemical neuroscience, 2019)
Entries after “also recorded” stand apart in the source; their conditions may differ. Values belong to the compound of their own block, whether it stands above or below them.

Tests used:
[1] = molecular target: mGlu5 (mGlu5/HEK stable cell line) (Rattus norvegicus, UniProt P31424); test: Fluorescence-based Ca2+ flux assay with a microplate reader; assay type: cell-based; settings: for LLE: LLE = pIC50 − log P (consensus log Po/w Table 1, IC50 Table 3)
[2] = molecular target: T1, endogenous mGlu5 in striatal neurons (Rattus norvegicus, UniProt P31424); test: as above; assay type: cell-based
[3] = molecular target: T2, endogenous mGlu5 in hippocampal neurons (Rattus norvegicus, UniProt P31424); test: as above; assay type: cell-based
[4] = molecular target: endogenous mGlu5 in cortical neurons (Rattus norvegicus, UniProt P31424); test: as above; assay type: cell-based
mGlu5 (mGlu5/HEK cells) = test: Single cell Ca2+ imaging; assay type: cell-based; settings: for effect on DHPG-induced oscillatory Ca2+ response: DHPG 100 μM, NAM applied after agonist at 1, 5, 10 μM; for effect of NAM pretreatment on DHPG or Quis-mediated Ca2+ responses: DHPG 100 μM or Quis 10 μM
[5] = molecular target: T2, endogenous mGlu5 in hippocampal neurons; test: Single cell Ca2+ imaging; assay type: cell-based; settings: pretreatment 1 μM, Quis 10 μM
[6] = molecular target: T1, endogenous mGlu5 in striatal neurons; test: Single cell Ca2+ imaging; assay type: cell-based; settings: for effect on single cell intracellular responses at 10-fold IC50: at 10-fold their IC50 values (refs 20, 25); for effect on Quis-mediated Ca2+ responses (intracellular mGlu5): compound at 1, 5, 10 μM
How it was run: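 Primary striatal cultures from 1-day-old neonatal rat pups, on gridded glass dishes, loaded with 5 μM Oregon Green 488 BAPTA-AM. Cultures were preincubated with 20 μM CPCCOEt (mGlu1 antagonist) plus 25 μM AMPA receptor antagonist, then imaged by confocal microscopy during agonist (Quis 10 μM) and NAM (1, 5, 10 μM) exposure. Signals were taken as fractional fluorescence change over basal and normalized to Quis response (% Quis).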

mGlu5 = settings: read-out: published IC50; cited from earlier work
[7] = test system: mGlu5 (mGlu5/HEK stable cell line); test: Fluorescence-based Ca2+ flux assay with a microplate reader; assay type: cell-based; settings: LLE = pIC50 − log P (consensus log Po/w Table 1, IC50 Table 3)
mGlu5 (mGlu5/HEK stable cell line), sequence (P31424 21-1203): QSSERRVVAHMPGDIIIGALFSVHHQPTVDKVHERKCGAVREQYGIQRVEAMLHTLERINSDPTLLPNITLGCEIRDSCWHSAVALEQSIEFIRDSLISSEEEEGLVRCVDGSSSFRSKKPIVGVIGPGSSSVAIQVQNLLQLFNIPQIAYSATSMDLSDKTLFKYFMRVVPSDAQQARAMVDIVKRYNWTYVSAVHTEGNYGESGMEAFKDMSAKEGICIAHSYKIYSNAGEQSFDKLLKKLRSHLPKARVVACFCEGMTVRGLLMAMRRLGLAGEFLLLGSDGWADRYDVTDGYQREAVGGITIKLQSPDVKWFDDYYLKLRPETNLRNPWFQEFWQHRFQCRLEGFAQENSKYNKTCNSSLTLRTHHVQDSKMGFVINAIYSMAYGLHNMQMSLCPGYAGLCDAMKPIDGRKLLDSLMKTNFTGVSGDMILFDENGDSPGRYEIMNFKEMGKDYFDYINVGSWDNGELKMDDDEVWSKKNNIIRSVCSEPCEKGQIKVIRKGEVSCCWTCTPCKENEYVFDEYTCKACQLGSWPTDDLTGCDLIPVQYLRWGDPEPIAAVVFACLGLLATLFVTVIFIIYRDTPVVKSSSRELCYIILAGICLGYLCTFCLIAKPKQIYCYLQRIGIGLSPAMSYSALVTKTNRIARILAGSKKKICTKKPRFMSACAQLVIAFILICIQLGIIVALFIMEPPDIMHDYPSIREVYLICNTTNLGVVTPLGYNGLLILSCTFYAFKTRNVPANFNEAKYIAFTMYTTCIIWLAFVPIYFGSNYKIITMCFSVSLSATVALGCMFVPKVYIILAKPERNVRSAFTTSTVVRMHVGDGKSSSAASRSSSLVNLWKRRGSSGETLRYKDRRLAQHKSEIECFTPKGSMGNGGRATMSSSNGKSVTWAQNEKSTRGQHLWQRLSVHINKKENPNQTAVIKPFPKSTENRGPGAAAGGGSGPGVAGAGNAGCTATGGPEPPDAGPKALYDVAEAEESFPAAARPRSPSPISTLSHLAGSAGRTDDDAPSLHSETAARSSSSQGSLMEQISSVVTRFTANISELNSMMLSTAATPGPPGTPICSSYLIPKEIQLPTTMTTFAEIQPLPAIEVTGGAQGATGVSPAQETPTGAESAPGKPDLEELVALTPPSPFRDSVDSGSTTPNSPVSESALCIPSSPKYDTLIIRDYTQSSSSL

T1 sequence (P31424 21-1203): as above
mGlu5 (mGlu5/HEK stable cell line) (Rattus norvegicus, UniProt P31424), sequence (P31424 21-1203): as above
endogenous mGlu5 in cortical neurons, sequence (P31424 21-1203): as above
T2 sequence (P31424 21-1203): as above

LLE [1]: 5.50
IC50 [2]: 2930 ± 480 nM
fold shift of IC50 between mGlu5/HEK cells and striatal cultures [2]: 16 fold
IC50 [3]: 442 ± 150 nM
IC50 [4]: 807 ± 53.5 nM
LLE ([4]; cortical, LLE = pIC50 − log P (consensus log Po/w Table 1, IC50 Table 3)): 2.94
effect on Quis-induced Ca2+ response at 1 μM NAM [5]: less effective
effect on single cell intracellular responses at 10-fold IC50 [6]: did not block
effect on Quis-mediated Ca2+ responses (intracellular mGlu5) ([6]; striatal neurons, Quis 10 μM): less effective
effect on Quis-induced Ca2+ response at 1 μM NAM ([6]; striatal, pretreatment 1 μM, Quis 10 μM): less effective
SMILES: CN1CC(=O)N=C1NC(=O)Nc1cccc(Cl)c1 [Fenobam, N-(3-chlorophenyl)-N′-(4,5-dihydro-1-methyl-4-oxo-1H-imidazol-2-yl)urea]
effect on DHPG-induced oscillatory Ca2+ response (mGlu5 (mGlu5/HEK cells)): blocked
effect on Quis-induced Ca2+ response at 1 μM NAM (mGlu5 (mGlu5/HEK cells); pretreatment 1 μM, Quis 10 μM): less effective
effect of NAM pretreatment on DHPG or Quis-mediated Ca2+ responses (mGlu5 (mGlu5/HEK cells)): completely blocked

LLE [1]: 4.57
IC50 [2]: 9440 ± 3780 nM
fold shift of IC50 between mGlu5/HEK cells and striatal cultures [2]: 250 fold
IC50 [3]: 257 ± 27.4 nM
IC50 [4]: 270 ± 73 nM
effect on DHPG-induced Ca2+ response ([6]; striatal neurons, pre- or post-treatment, cell-surface only agonist DHPG): blocked
SMILES: COC(=O)N1CC[C@@H]2[C@H]1CCC[C@@]2(O)C#Cc1cccc(C)c1 [AFQ056, methyl (3aR,4S,7aR)-4-hydroxy-4-[(3-methylphenyl)ethynyl]octahydro-1H-indole-1-carboxylate]
effect on DHPG-induced oscillatory Ca2+ response (mGlu5 (mGlu5/HEK cells)): inhibited; also recorded: blocked
effect on Quis-induced Ca2+ response (mGlu5 (mGlu5/HEK cells); Quis 10 μM, NAM at 1, 5, 10 μM): inhibited; also recorded: blocked
effect of NAM pretreatment on DHPG or Quis-mediated Ca2+ responses (mGlu5 (mGlu5/HEK cells)): completely blocked
effect on Quis-mediated Ca2+ responses (intracellular mGlu5) ([6]; striatal neurons, Quis 10 μM): neither 1, 5, nor 10 μM AFQ056 blocked Quis-mediated Ca^2+ responses; also recorded: did not completely block; also recorded: fails to block
IC50 (mGlu5): 30 nM

LLE [7]: 4.59
IC50 [2]: 62 ± 17.5 nM
IC50 [3]: 8.97 ± 3.4 nM
IC50 [4]: 80.2 ± 16.8 nM
fold difference of potency in cortical neurons versus HEK cells [4]: 45 fold
SMILES: Cc1nc(C#Cc2ccnc(Cl)c2)c(C)n1-c1ccc(F)cc1 [RG7090, 2-chloro-4-((1-(4-fluorophenyl)-2,5-dimethyl-1H-imidazol-4-yl)ethynyl)pyridine]
effect on DHPG-induced oscillatory Ca2+ response (mGlu5 (mGlu5/HEK cells)): blocked
effect of NAM pretreatment on DHPG or Quis-mediated Ca2+ responses (mGlu5 (mGlu5/HEK cells)): completely blocked
effect on Quis-mediated Ca2+ responses (intracellular mGlu5) ([6]; striatal neurons, Quis 10 μM): most effective; also recorded: very effective

Further lines, the compound ahead of its results:

SMILES: N[C@H](C(=O)O)c1cc(O)cc(O)c1 [DHPG, (S)-3,5-dihydroxyphenylglycine]
maximum DHPG-induced Ca2+ increase, % of the Quis-induced response ([2]; plate reader, cell type not given): 15–20%

SMILES: N[C@@H](Cn1oc(=O)[nH]c1=O)C(=O)O [Quis, Quisqualate]
Quis EC80 [1]: 125 ± 32.3 nM
EC50 [2]: 1310 ± 360 nM
fold difference in EC50 between the cortical and hippocampal neurons and the striatum, respectively ([2]; Quis): 8–10 fold
fold difference in the EC50 for Quis in HEK cells versus striatal neurons ([2]; mGlu5/HEK versus endogenous mGlu5-expressing striatal neurons): 42 fold
Quis EC80 ([2]; striatal): 5250 ± 1430 nM
difference in EC50 between cell surface and intracellular mGlu5 ([2]; striatum, Quis with versus without LY393053 20 μM): no difference in EC50
EC50 [3]: 122 ± 12.1 nM
Quis EC80 ([3]; hippocampal): 515 ± 51.4 nM
fold difference in potency, Quis with versus without LY393053 ([3]; hippocampus, LY393053 20 μM): ~1.8 fold
EC50 [4]: 168 ± 55.8 nM
fold difference in potency, Quis with versus without LY393053 ([4]; cortex, LY393053 20 μM): ~1.8 fold
Quis EC80 ([4]; cortical): 670 ± 223 nM

SMILES: Cc1cccnc1C#Cc1ccccc1 [5MPEP, 5-methyl-6-(phenylethynyl)-pyridine]
effect on Quis-mediated Ca2+ responses (intracellular mGlu5) ([6]; striatal neurons, Quis 10 μM): neither 5MPEP,[34] a neutral allosteric modulator, nor LY393053 affected Quis-induced Ca^2+ rises

SMILES: Cc1cccc(C#Cc2ccccc2)n1 [MPEP, 2-methyl-6-(phenylethynyl)pyridine]
effect on DHPG-induced oscillatory Ca2+ response (mGlu5 (mGlu5/HEK cells)): blocked
effect of NAM pretreatment on DHPG or Quis-mediated Ca2+ responses (mGlu5 (mGlu5/HEK cells)): completely blocked

SMILES: NC(CC1c2ccccc2Sc2ccccc21)(C(=O)O)C1CC(C(=O)O)C1 (mixture of isomers) [LY393053, 2-Amino-2-(3-cis/trans-carboxycyclobutyl)-3-(9H-thioxanthen-9-yl) propionic acid]
effect on Quis-mediated Ca2+ responses (intracellular mGlu5) ([6]; striatal neurons, Quis 10 μM): neither 5MPEP,[34] a neutral allosteric modulator, nor LY393053 affected Quis-induced Ca^2+ rises

SMILES: C[C@@H](Oc1nnc(-c2ccncc2)n1C)c1cc(-c2cccc(Cl)c2)on1 [AZD2066, 4-[5-[(1R)-1-[5-(3-chlorophenyl)-3-isoxazolyl]ethoxy]-4-methyl-4H-1,2,4-triazol-3-yl]pyridine]
LLE [7]: 4.29
IC50 [2]: 3560 ± 520 nM
IC50 [3]: 96.2 ± 17.8 nM
IC50 [4]: 380 ± 78 nM
effect on DHPG-induced oscillatory Ca2+ response (mGlu5 (mGlu5/HEK cells)): blocked
effect of NAM pretreatment on DHPG or Quis-mediated Ca2+ responses (mGlu5 (mGlu5/HEK cells)): completely blocked
effect on single cell intracellular responses at 10-fold IC50 [6]: did not block
effect on Quis-mediated Ca2+ responses (intracellular mGlu5) ([6]; striatal neurons, Quis 10 μM): less effective
